Reference: ChEMBL document CHEMBL3860087, “New Broad-Spectrum Antibacterial Amphiphilic Aminoglycosides Active against Resistant Bacteria: From Neamine Derivatives to Smaller Neosamine Analogues” (J Med Chem, 2016)
Values after ≈ are worked out from the molar mass of the structure shown.

Columns and labels:
Mus musculus [1] = species: Mus musculus; assay: (§1) Cytotoxicity against mouse J774 cells assessed as cell viability at 30 uM after 24 hrs by MTT assay relative to control; type: toxicity, cell-based; details: j774, 24 h, 30 µM
Summary of the method: (§2)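 Murine J774 macrophages exposed 24 h to 10 or 30 μM compound, then 1 h with 0.2 mg/mL MTT; reaction stopped with DMSO, OD read at 570 nm as metabolic-activity viability. Number of independent experiments given per value.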

Mus musculus [2] = species: Mus musculus; assay: (§3) Cytotoxicity against mouse J774 cells assessed as cell viability at 10 uM after 24 hrs by MTT assay relative to control; type: toxicity, cell-based; details: j774, 24 h, 10 µM; summary of the method: as §2
Klebsiella pneumoniae = assay: Antibacterial activity against Klebsiella pneumoniae ATCC 700603 by microdilution method; type: functional
Summary of the method: (§4)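 Strains grown overnight at 37 °C on trypticase soy agar; MIC by broth microdilution from fresh culture in cation-adjusted Mueller–Hinton broth, starting inoculum 10^6 cells, following CLSI recommendations.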

Pseudomonas aeruginosa [3] = assay: Antibacterial activity against Pseudomonas aeruginosa ATCC 27853 by microdilution method; type: functional; summary of the method: as §4
[4] = as §1; type: toxicity, cell-based; details: J774 cells, read-out: Activity; summary of the method: as §2
[5] = as §3; type: toxicity, cell-based; details: J774 cells, read-out: Activity; summary of the method: as §2
Pseudomonas aeruginosa [6] = assay: Antibacterial activity against MexXY expressing Pseudomonas aeruginosa PA22 by microdilution method; type: functional; summary of the method: as §4
Acinetobacter lwoffii [7] = assay: Antibacterial activity against Acinetobacter lwoffii ATCC 17925 by microdilution method; type: functional; summary of the method: as §4
Acinetobacter lwoffii [8] = assay: Antibacterial activity against APH3'-VIA expressing Acinetobacter lwoffii AI.88-483 by microdilution method; type: functional; summary of the method: as §4
Escherichia coli [9] = assay: microbe, parasite or virus in culture; details: ATCC 25922
Staphylococcus aureus [10] = assay: Antibacterial activity against Staphylococcus aureus ATCC 25923 by microdilution method; type: functional
Summary of the method: (§5)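 Broth microdilution per CLSI in cation-adjusted Mueller–Hinton broth. Strains were grown overnight at 37 °C on trypticase soy agar, and a fresh culture was used. Starting inoculum was 10^6 cells.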

Staphylococcus aureus [11] = assay: Antibacterial activity against NorA expressing Staphylococcus aureus 1 by microdilution method
Pseudomonas aeruginosa [12] = assay: Induction of inner membrane permeabilization of Pseudomonas aeruginosa ATCC 27853 at 5 uM after 15 mins by propidium iodide staining-based fluorescence assay relative to control; type: functional
Summary of the method: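 P. aeruginosa ATCC 27853 from TSA colony, overnight in MHB-CA at 37 °C with shaking, diluted 100-fold and grown 4 h to mid-log (OD620 ~0.4–0.5). Suspension (OD600 0.05) with PI (3 mM stock diluted 10^3-fold) plus compound in HEPES (1–10 μM final). Fluorescence ex 540/em 610 nm at 25 °C after 15 min; normalized to CTAB 150 μM (100%) and imipenem (0%).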

Escherichia coli [13] = assay: Antibacterial activity against AAC6'-IB expressing Escherichia coli PAZ505H8101 by microdilution method; type: functional; summary of the method: as §4
Escherichia coli [14] = assay: Antibacterial activity against ANT2''-IA expressing Escherichia coli L8058.1 by microdilution method; type: functional; summary of the method: as §4
Staphylococcus aureus [15] = assay: Antibacterial activity against healthcare-acquired methicillin-resistant Staphylococcus aureus ATCC 33592 by microdilution method; type: functional; summary of the method: as §5
Pseudomonas aeruginosa [16] = assay: Antibacterial activity against triABC deficient Pseudomonas aeruginosa PA406 by microdilution method; type: functional; summary of the method: as §4
Pseudomonas aeruginosa [17] = assay: Antibacterial activity against AAC6'-2A expressing Pseudomonas aeruginosa F03 by microdilution method; type: functional; summary of the method: as §4
Pseudomonas aeruginosa [18] = assay: Induction of inner membrane permeabilization of Pseudomonas aeruginosa ATCC 27853 at 150 uM after 15 mins by propidium iodide staining-based fluorescence assay relative to control; type: functional
Pseudomonas aeruginosa [19] = assay: Induction of inner membrane permeabilization of Pseudomonas aeruginosa ATCC 27853 after 15 mins by propidium iodide staining-based fluorescence assay; type: functional
Summary of the method: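 Mid-log P. aeruginosa (OD620 ~0.4–0.5, grown in CA-MHB at 37 °C, 130 rpm) was adjusted to OD600 0.05. A 3 mM propidium iodide stock was diluted 10^3-fold in the suspension. Compounds in HEPES were added at final 1–10 μM. Fluorescence (ex 540/em 610 nm) was read at 25 °C after 15 min stabilization. Values were normalized to 150 μM CTAB (100%) and imipenem (0%).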

Pseudomonas aeruginosa [20] = assay: Ratio of MIC for Pseudomonas aeruginosa ATCC 27853 after 9 serial passages to MIC for Pseudomonas aeruginosa ATCC 27853 prior to serial passages; type: functional
Pseudomonas aeruginosa [21] = assay: Ratio of MIC for Pseudomonas aeruginosa ATCC 27853 after 4 serial passages to MIC for Pseudomonas aeruginosa ATCC 27853 prior to serial passages; type: functional

| Compound | MIC (Klebsiella pneumoniae) [µg/mL] | MIC (Pseudomonas aeruginosa [3]) [µg/mL] | viability at 24 h, 30 µM [4] [%] | viability at 24 h, 10 µM [5] [%] | MIC (Pseudomonas aeruginosa [6]) [µg/mL] | MIC (Acinetobacter lwoffii [7]) [µg/mL] | MIC (Acinetobacter lwoffii [8]) [µg/mL] | MIC (Escherichia coli [9]) [µg/mL] | MIC (Staphylococcus aureus [10]) [µg/mL] | MIC (Staphylococcus aureus [11]) [µg/mL] | MIC (Escherichia coli [13]) [µg/mL] | MIC (Escherichia coli [14]) [µg/mL] | MIC (Staphylococcus aureus [15]) [µg/mL] | MIC (Pseudomonas aeruginosa [16]) [µg/mL] | MIC (Pseudomonas aeruginosa [17]) [µg/mL] | also measured |
| --- | --- | --- | --- | --- | --- | --- | --- | --- | --- | --- | --- | --- | --- | --- | --- | --- |
| GENTAMICIN | – | – | – | – | – | – | – | – | – | – | – | – | – | – | – | Activity (Mus musculus [1]): 74.2%; Activity (Mus musculus [2]): 88.2% |
| CCCCCCCCCO[C@@H]1[C@@H](N)[C@@H](OCC(O)CNCCCN)O[C@H](CN)[C@H]1OCCCCCCCCC (mixture of isomers) | 32 | 8 | 71.6 | 101 | 8 | 2 | 8 | 8 | 2 | 2 | 4 | 8 | 2 | 4 | 8 | Activity (Pseudomonas aeruginosa [12]): 25% |
| Hexadecyltrimethylammonium bromide | – | – | – | – | – | – | – | – | – | – | – | – | – | – | – | Activity (Pseudomonas aeruginosa [18]): 100% |
| C[C@@H](O)[C@H]1C(=O)N2C(C(=O)O)=C(SCCNC=N)C[C@H]12 [IMIPENEM ANHYDROUS] | – | – | – | – | – | – | – | – | – | – | – | – | – | – | – | Activity (Pseudomonas aeruginosa [19]): 0% |
| CCCCCCCCCO[C@@H]1[C@@H](N)[C@@H](O[C@H]2[C@H](O)[C@@H](O)[C@H](N)C[C@@H]2N)O[C@H](CN)[C@H]1OCCCCCCCCC | 16 to 32 (≈ 27.8 to 55.7 µM) | 8 to 16 (≈ 13.9 to 27.8 µM) | 48.6 | 82.7 | 8 to 16 (≈ 13.9 to 27.8 µM) | 2 to 4 (≈ 3.48 to 6.96 µM) | 32 (≈ 55.7 µM) | 4 to 8 (≈ 6.96 to 13.9 µM) | 4 (≈ 6.96 µM) | 2 (≈ 3.48 µM) | 2 to 4 (≈ 3.48 to 6.96 µM) | 4 to 8 (≈ 6.96 to 13.9 µM) | 4 (≈ 6.96 µM) | 8 to 16 (≈ 13.9 to 27.8 µM) | 8 to 16 (≈ 13.9 to 27.8 µM) | Activity (Pseudomonas aeruginosa [12]): 25% |
| NC[C@H]1O[C@H](O[C@H]2[C@H](O)[C@@H](O)[C@H](N)C[C@@H]2N)[C@H](N)[C@@H](OCCCc2ccc3ccccc3c2)[C@@H]1OCCCc1ccc2ccccc2c1 | 64 (≈ 97.1 µM) | 4 (≈ 6.07 µM) | 66.9 | 87.7 | 16 (≈ 24.3 µM) | 2 to 4 (≈ 3.04 to 6.07 µM) | 32 to 64 (≈ 48.6 to 97.1 µM) | 16 to 32 (≈ 24.3 to 48.6 µM) | 2 to 4 (≈ 3.04 to 6.07 µM) | 0.5 to 1 (≈ 0.759 to 1.52 µM) | 2 (≈ 3.04 µM) | 4 to 8 (≈ 6.07 to 12.1 µM) | 1 to 2 (≈ 1.52 to 3.04 µM) | 4 (≈ 6.07 µM) | 8 (≈ 12.1 µM) | Ratio (Pseudomonas aeruginosa [20]): 15 |
| NC[C@H]1O[C@H](O[C@H]2[C@H](O)[C@@H](O)[C@H](N)C[C@@H]2N)[C@H](N)[C@@H](O)[C@@H]1O [NEAMINE] | 32 (≈ 99.3 µM) | > 128 | 84.4 | 94.8 | > 128 | 0.5 (≈ 1.55 µM) | > 128 | 32 (≈ 99.3 µM) | 16 to 32 (≈ 49.6 to 99.3 µM) | 8 (≈ 24.8 µM) | > 128 | 32 (≈ 99.3 µM) | > 128 | 64 (≈ 199 µM) | > 128 | – |
| O=C(O)c1cn(C2CC2)c2cc(N3CCNCC3)c(F)cc2c1=O [CIPROFLOXACIN] | – | – | – | – | – | – | – | – | – | – | – | – | – | – | – | Ratio (Pseudomonas aeruginosa [21]): 15 |
